# Data: ChEMBL document CHEMBL2034854, “Design, synthesis and biological evaluation of novel amino acid ureido derivatives as aminopeptidase N/CD13 inhibitors” (Bioorg Med Chem, 2012)
# Calls of active or inactive are those of the source. No cut-off for these calls is given here.
# Assays:
# [1] = molecular target: T1, Aminopeptidase N (Sus scrofa, UniProt P15145); assay: Inhibition of pig kidney APN using L-Leu-p-nitroanilide as substrate incubated for 5 mins prior to substrate addition measured after 30 mins by UV/VIS spectrophotometry
# T1 sequence (P15145 whole entry): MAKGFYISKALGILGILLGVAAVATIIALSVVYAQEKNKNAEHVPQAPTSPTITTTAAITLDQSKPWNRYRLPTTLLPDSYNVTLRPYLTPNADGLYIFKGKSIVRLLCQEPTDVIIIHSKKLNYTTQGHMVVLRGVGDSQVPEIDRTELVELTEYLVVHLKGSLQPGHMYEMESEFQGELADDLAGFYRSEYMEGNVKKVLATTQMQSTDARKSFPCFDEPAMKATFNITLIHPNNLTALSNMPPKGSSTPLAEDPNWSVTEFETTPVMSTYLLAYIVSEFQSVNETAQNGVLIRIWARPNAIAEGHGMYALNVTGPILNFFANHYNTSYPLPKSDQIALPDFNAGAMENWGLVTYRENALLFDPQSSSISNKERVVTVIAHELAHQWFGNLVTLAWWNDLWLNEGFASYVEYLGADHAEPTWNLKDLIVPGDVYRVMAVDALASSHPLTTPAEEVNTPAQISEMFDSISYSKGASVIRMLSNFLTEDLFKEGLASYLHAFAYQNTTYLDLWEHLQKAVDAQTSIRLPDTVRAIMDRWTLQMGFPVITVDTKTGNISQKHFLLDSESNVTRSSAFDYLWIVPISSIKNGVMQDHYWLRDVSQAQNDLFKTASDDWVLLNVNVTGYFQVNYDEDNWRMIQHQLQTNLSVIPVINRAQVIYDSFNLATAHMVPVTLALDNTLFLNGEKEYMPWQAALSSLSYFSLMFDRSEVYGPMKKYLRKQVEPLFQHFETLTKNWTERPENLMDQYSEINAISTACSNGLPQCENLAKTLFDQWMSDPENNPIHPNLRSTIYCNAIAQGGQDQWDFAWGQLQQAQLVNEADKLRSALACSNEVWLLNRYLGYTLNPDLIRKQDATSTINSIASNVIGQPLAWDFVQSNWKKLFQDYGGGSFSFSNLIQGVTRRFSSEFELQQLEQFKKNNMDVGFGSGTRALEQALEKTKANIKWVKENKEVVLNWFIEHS
# In short: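 Porcine kidney microsomal APN, 6 μg/mL final, in 50 mM PBS pH 7.2 with 0.5% DMSO final. Inhibitor and enzyme preincubated 5 min at room temperature. Percent inhibition from control and zero-setting OD; IC50 calculated.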
# [2] = system: ES2; assay: Antimetastatic activity against human ES2 cells assessed as inhibition of invasion through transwell chamber with matrigel coating after 8 hrs by crystal voilet staining; format: functional, cell-based
# In short: (§1)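 ES-2 cells (100,000 per insert) in RPMI-1640 with 1% FBS placed on Matrigel inserts rehydrated 2 h; lower chamber RPMI-1640 with 10% FBS. Compound at 10 and 100 μg/mL with 0.1% DMSO final added to upper chamber. Invasion 8 h at 37 °C in CO2. Non-invading cells swabbed off; remaining cells fixed and crystal-violet stained, counted in five random ×100 fields per insert. At least three experiments, triplicates.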
# [3] = Antimetastatic activity against human ES2 cells assessed as inhibition of invasion through transwell chamber with matrigel coating at 10 to 100 ug/mL after 8 hrs by crystal voilet staining relative to control; format: functional; in short: as §1
# [4] = Antiproliferative activity against human ES2 cells after 48 hrs by MTT assay; format: functional, cell-based; details: ES-2, 48 h
# In short: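 ES-2 cells grown in RPMI-1640 with 10% FBS, seeded 8000 per well and left to adhere 10 h. Compounds then added at a range of concentrations in the same medium with 0.1% DMSO, 48 h at 37 °C in CO2. MTT added for 4 h; formazan dissolved in DMSO, read at 590 nm. Inhibition from control and zero-setting OD; IC50 calculated; three assays.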
# [5] = system: ES2; assay: Antimetastatic activity against human ES2 cells assessed as inhibition of migration through transwell chamber without matrigel coating at 100 ug/mL after 3 hrs by crystal voilet staining; format: functional, cell-based
# In short: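 Uncoated transwell inserts. Upper chamber holds compound at 100 µg/mL in RPMI-1640 with 1% FBS, 0.1% DMSO final, plus ES-2 cells (60000 per well). Migration 3 h at 37 °C in CO2. Upper-side cells swabbed away; migrated cells fixed and stained with 0.1% crystal violet, extracted with 33% acetic acid, read at 595 nm. Rate uses treated, control and blank OD. Repeated ≥3 times in triplicate.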
# [6] = molecular target: Aminopeptidase N (Homo sapiens, UniProt P15144); assay: Inhibition of APN in human ES2 cell surface using L-Leu-p-nitroanilide as substrate incubated for 5 mins prior to substrate addition measured after 1 hr by UV/VIS spectrophotometry
# In short: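 Enzyme source: intact ES-2 cells, 2 × 10^5 per well, in 10 mM PBS pH 7.4 with 0.1% DMSO final. Inhibitors preincubated with cells 5 min at room temperature. L-Leu-p-nitroanilide then added, 1 h at 37 °C. Inhibition from control and zero-setting OD; IC50 calculated; mean ± SD of three assays.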
# [7] = molecular target: 72 kDa type IV collagenase (Homo sapiens, UniProt P08253); assay: Inhibition of recombinant MMP2 using succinylated gelatin as substrate incubated for 10 mins prior to substrate addition measured after 1 hr by UV/VIS spectrophotometry
# In short: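 Recombinant MMP-2 and compound, both in 50 mM sodium borate pH 8.5, held 10 min at 37 °C. Succinylated gelatin then added for 60 min at 37 °C. Free amines developed with 0.03% picrylsulfonic acid, 20 min at room temperature, read at 450 nm. Inhibition from control and zero-setting OD; IC50 calculated; three assays, SD <10% of means.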
# Chain of 72 kDa type IV collagenase (P08253 whole entry): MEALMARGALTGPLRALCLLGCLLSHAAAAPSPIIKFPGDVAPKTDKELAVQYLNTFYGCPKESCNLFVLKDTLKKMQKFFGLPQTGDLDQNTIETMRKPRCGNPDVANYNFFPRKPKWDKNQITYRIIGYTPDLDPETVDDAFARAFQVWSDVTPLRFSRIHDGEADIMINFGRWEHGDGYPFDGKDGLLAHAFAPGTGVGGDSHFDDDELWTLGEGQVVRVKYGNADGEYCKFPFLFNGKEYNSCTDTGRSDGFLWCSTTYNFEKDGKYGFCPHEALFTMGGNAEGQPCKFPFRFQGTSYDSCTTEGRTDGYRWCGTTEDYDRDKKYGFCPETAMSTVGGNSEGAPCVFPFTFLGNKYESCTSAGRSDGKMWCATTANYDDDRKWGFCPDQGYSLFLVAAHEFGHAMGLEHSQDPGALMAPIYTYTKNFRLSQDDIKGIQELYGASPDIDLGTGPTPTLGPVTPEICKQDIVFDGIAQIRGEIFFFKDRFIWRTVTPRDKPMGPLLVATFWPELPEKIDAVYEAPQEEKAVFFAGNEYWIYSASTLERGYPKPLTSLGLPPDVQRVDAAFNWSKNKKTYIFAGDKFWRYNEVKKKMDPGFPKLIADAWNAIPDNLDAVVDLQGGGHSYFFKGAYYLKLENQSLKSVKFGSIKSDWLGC
# Chain of Aminopeptidase N (Homo sapiens, UniProt P15144) (P15144 whole entry): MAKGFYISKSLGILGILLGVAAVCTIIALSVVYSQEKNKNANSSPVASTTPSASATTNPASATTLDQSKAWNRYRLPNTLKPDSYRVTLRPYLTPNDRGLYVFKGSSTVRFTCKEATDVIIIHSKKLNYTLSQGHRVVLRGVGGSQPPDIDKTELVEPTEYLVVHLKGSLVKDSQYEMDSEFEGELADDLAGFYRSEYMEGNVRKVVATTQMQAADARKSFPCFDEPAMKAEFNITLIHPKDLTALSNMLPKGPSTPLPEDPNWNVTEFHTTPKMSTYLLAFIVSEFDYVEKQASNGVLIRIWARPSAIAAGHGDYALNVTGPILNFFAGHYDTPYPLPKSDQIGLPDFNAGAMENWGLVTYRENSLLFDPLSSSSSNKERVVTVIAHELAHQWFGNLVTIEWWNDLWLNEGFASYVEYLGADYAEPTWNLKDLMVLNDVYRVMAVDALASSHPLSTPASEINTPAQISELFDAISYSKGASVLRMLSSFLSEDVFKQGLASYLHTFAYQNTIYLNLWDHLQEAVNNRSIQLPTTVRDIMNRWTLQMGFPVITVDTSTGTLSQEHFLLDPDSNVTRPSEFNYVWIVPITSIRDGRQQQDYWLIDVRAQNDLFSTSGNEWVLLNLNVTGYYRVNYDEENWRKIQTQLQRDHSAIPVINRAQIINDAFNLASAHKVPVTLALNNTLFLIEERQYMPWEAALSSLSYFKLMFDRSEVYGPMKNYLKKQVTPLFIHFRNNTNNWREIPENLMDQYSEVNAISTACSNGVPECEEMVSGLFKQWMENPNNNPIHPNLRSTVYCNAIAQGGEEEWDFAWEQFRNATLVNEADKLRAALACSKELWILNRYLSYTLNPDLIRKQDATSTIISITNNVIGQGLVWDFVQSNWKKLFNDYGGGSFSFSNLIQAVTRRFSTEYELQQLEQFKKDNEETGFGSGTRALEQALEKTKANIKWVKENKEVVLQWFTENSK
Compound,IC50 [1] [µM],further results
CC(C)[C@H](NC(=O)NC(C)(C)C)C(=O)NO,> 100,
C[C@H](NC(=O)NC(C)(C)C)C(=O)NO,> 100,
CC(C)(C)NC(=O)NCC(=O)NO,> 100,
O=C(CNC(=O)NCCc1ccccc1)NO,52,
C[C@H](NC(=O)NCCc1ccccc1)C(=O)NO,21,
CC(C)C[C@H](NC(=O)N[C@@H](CC(C)C)C(=O)NO)C(=O)NO,> 100,
CC(C)(C)NC(=O)N[C@@H](Cc1ccccc1)C(=O)NO,> 100,
CC[C@H](C)[C@H](NC(=O)NC(C)(C)C)C(=O)NO,> 100,
CC[C@H](C)[C@H](NC(=O)NCCc1ccccc1)C(=O)NO,> 100,
CC(C)[C@H](NC(=O)NCc1ccccc1)C(=O)NO,17,
CC(C)C[C@H](NC(=O)NCCc1ccccc1)C(=O)NO,1.1,inhibition [2]: Dose-dependent effect; inhibition (INH) [3]: 55%; IC50 [4]: 96 µM; inhibition [5]: inactive; IC50 [6]: 5.1 µM; IC50 [7]: > 500 µM
CC[C@H](C)[C@H](NC(=O)NCc1ccccc1)C(=O)NO,4.1,IC50 [4]: 770 µM; inhibition [5]: inactive; IC50 [6]: 39 µM; IC50 [7]: > 500 µM
CC(C)[C@H](NC(=O)NCCc1ccccc1)C(=O)NO,> 100,
CC(C)C[C@H](NC(=O)NC1CCCCC1)C(=O)NO,> 100,
CC(C)C[C@H](NC(=O)[C@@H](O)[C@H](N)Cc1ccccc1)C(=O)O [UBENIMEX],,IC50 [4]: 490 µM
CSCC[C@H](NC(=O)NC(C)(C)C)C(=O)NO,> 100,
CSCC[C@H](NC(=O)NCCc1ccccc1)C(=O)NO,> 100,
O=C(CNC(=O)NCc1ccccc1)NO,32,
O=C(N[C@@H](Cc1ccccc1)C(=O)NO)N[C@@H](Cc1ccccc1)C(=O)NO,> 100,
CC(C)C[C@H](NC(=O)NC(C)(C)C)C(=O)NO,> 100,
O=C(NCCc1ccccc1)N[C@@H](Cc1ccccc1)C(=O)NO,6.5,
CC(C)C[C@H](NC(=O)OCCc1ccccc1)C(=O)NO,18,
CSCC[C@H](NC(=O)NCc1ccccc1)C(=O)NO,3.8,IC50 [4]: > 1000 µM; IC50 [6]: 22 µM; IC50 [7]: > 500 µM
O=C(NCc1ccccc1)N[C@@H](Cc1ccccc1)C(=O)NO,5.6,IC50 [4]: 510 µM; inhibition [5]: inactive; IC50 [6]: 16 µM; IC50 [7]: > 500 µM
CC(C)C[C@H](NC(=O)OCc1ccccc1)C(=O)NO,9.1,
C[C@H](NC(=O)NCc1ccccc1)C(=O)NO,21,
